# Assay results of several laboratories.
# Protocols differ between the studies behind these lines.
Structure (SMILES),host,medium,route,dose,setting,Tmax
CCc1nc2c(C)cc(N3CCN(CC(=O)N4CC(O)C4)CC3)cn2c1N(C)c1nc(-c2ccc(F)cc2)c(C#N)s1,human,plasma,oral,1000 mg,"fed, healthy volunteers",2 h
C[C@@H](Nc1cc(F)cc(F)c1)c1cc(C(=O)N(C)C)cc2c(=O)cc(N3CCOCC3)oc12,human,plasma,oral,300 mg,"single dose, patients",1.21 h
Cc1nc(NC(=O)N2CCC[C@H]2C(N)=O)sc1-c1ccnc(C(C)(C)C(F)(F)F)c1,human,plasma,oral,350 mg,patients,1.77 h
CC(C)(O)c1ccccc1-c1ccc2[nH]c(/C=C/c3ccc(C(F)(F)F)cc3)nc2c1,male human,plasma,oral,2 mg,"single dose, fasted",3.94 h
CC(C)(Sc1ccncc1-c1ccc(C#N)c2ccccc12)C(=O)O,male human,plasma,oral,10 mg,"multiple doses, once daily",1 h
O=C(Nc1c(Cl)cncc1Cl)c1ccc(OC(F)F)c(OCC2CC2)c1,human,plasma,oral,0.375 mg,single dose,0.5 h
COc1cc(N2CCC(N3CCN(C)CC3)CC2)ccc1Nc1ncnc(Nc2ccccc2S(=O)(=O)C(C)C)n1,human,plasma,oral,125 mg,"multiple doses, patients",2.97 h
C[C@@]1(c2cc(NC(=O)c3ccc(C#N)cn3)ccc2F)C=CSC(N)=N1,human,plasma,oral,1 mg,single dose,0.89 h
C=CC(=O)N(C)CCOc1c(N)ncnc1-c1cc(F)cc(NC(=O)c2ccc(C3CC3)cc2F)c1C,human,blood,oral,400 mg,"single dose, healthy volunteers",1.24 h
COc1ccc([C@@H]2CN(C(=O)[C@@H](O)CO)C[C@@]2(C)[C@@H](C)O)cc1OC1CN(c2ccc(C)cn2)C1,human,plasma,oral,20 mg,"single dose, healthy volunteers",1.5 h
c1cnc2ccc(Nc3nc(NC4CC4)c4nc[nH]c4n3)cc2c1,human,plasma,oral,200 mg/m²,patients,5.7 h
CO[C@@H]1[C@H](OC(=O)N2CC(CCN3CCOCC3)C2)CC[C@]2(CO2)[C@H]1[C@@]1(C)O[C@@H]1CC=C(C)C,human,plasma,subcutaneous,3.6 mg,"single dose, healthy volunteers",0.25 h
NS(=O)(=O)NCCNc1nonc1C(=NO)Nc1ccc(F)c(Br)c1,human,plasma,oral,50 mg,"multiple doses, once daily, steady state, patients",2 h
CCc1nc(C(N)=O)c(Nc2ccc(N3CCC(N4CCN(C)CC4)CC3)c(OC)c2)nc1NC1CCOCC1,human,plasma,oral,40 mg,"multiple doses, patients",4.01 h
C#C[C@]1(COP(=O)(O)OP(=O)(O)OP(=O)(O)O)O[C@@H](n2cnc3c(N)nc(F)nc32)C[C@@H]1O,human,plasma,oral,5 mg,single dose,9 h
CC(C)n1cc(C#N)c2cc(-n3cc(C(=O)O)cn3)ccc21,human,plasma,oral,100 mg,"multiple doses, once daily, steady state",2.5 h
Cn1cc(-c2ccc(S(=O)(=O)[C@@H]3C[C@@H](C(=O)NC4(C#N)CC4)N(C(=O)C4(C(F)(F)F)CC4)C3)c(C(F)(F)F)c2)cn1,human,plasma,oral,1 mg,"single dose, fasted, healthy volunteers",4 h
CS(=O)(=O)CCC#N,human,plasma,oral,100 mg,"multiple doses, once daily",1 h
